The subject of series [1] is Citrobacter freundii. Description: Minimum inhibitory concentration against the strain Citrobacter freundii 1982 that produce the beta-lactamases. Type of series: functional. The essentials:
(§1)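 Agar dilution on Mueller-Hinton agar with twofold serial dilutions of the compound or combination. About 10⁴ organisms were spotted with a multipoint inoculator. Plates were incubated for 18 h at 35 °C. MIC was taken as the lowest concentration preventing visible growth.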

The subject of series [2] is Pseudomonas aeruginosa. The experiment in a line: Minimum inhibitory concentration against the strains of Pseudomonas aeruginosa that produce the beta-lactamases. The class given is functional. The essentials:
as §1

Series [3] has as its system Escherichia coli. Description: Minimum inhibitory concentration against the strains of Escherichia coli that produce the beta-lactamases. Type of series: functional. The essentials:
as §1

The nature of series [4]: Kinetic parameter was determined.

Results on five compounds are retold here after ChEMBL document CHEMBL1131131, “Structure-based design of beta-lactamase inhibitors. 2. Synthesis and evaluation of bridged sulfactams and oxamazins” (J Med Chem, 1998).

Structures are written as SMILES. Values after ≈ are worked out from the molar mass of the structure shown.

One may read the MIC as the lowest concentration found to suppress growth. The low end stands for inhibition by little substance, the high end for a need for much substance. On to `NC(=O)c1ccc(NC(=O)N2CCC3C2C(=O)N3OS(=O)(=O)[O-])cc1.[Na+]` (stereo not given), for which the MIC amounted to 1 µg/mL in series [1], 128 µg/mL in series [2] and 8 µg/mL in series [3].
In the same order, the values of `CC(C)(C)OC(=O)N1CCC2C1C(=O)N2OCC(=O)OCc1ccccc1` (stereo not given) are > 16 µg/mL, > 16 µg/mL and > 16 µg/mL.
On to `CC(C)(C)OC(=O)N1CCC2C1C(=O)N2OS(=O)(=O)[O-].[Na+]` (stereo not given), for which the minimum inhibitory concentration (MIC) in series [1] came to 4 µg/mL; in series [2] it was 32 µg/mL; in series [3] it was 4 µg/mL. The same compound registered a Koff in series [4] of 0.12 s⁻¹. In addition, in series [4], the Kon came out at 20 s⁻¹. The same compound came in with a Ks in series [4] of 600 µM.
For `NC(=O)c1ccc(NC(=O)N2CC[C@@H]3[C@H]2C(=O)N3S(=O)(=O)O)cc1`, the minimal inhibitory concentration (MIC) in series [1] came to 0.25 µg/mL (≈ 0.706 µM); in series [2], 4 µg/mL (≈ 11.3 µM); in series [3], 16 µg/mL (≈ 45.2 µM).
Turning to `CC(C)(C)OC(=O)N1CC[C@@H]2[C@H]1C(=O)N2S(=O)(=O)O`, in series [2], the MIC came out at 8 µg/mL (≈ 27.4 µM). The MIC in series [3] was 16 µg/mL (≈ 54.7 µM). Further, in series [4], the Koff was < 8e-07 s⁻¹, the Kon was 12.5 s⁻¹ and the Ks came out at 127 µM.
